# Screening results: PubChem BioAssay, The Scripps Research Institute Molecular Screening Center
# CHO parental Ca – counter-screen: ATP calcium response change in parental CHO cells. parental CHO-K1, ATP-induced calcium, Fluo-8 fluorescence. inhibition, % at 5.6 µM. 330,000 tested, 0.63% active. AID 463079;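 active = inhibition above that plate's mean sample inhibition plus 3 SD, cut at about 26% in these data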;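 note: 0% = ATP-challenged DMSO wells and 100% = DMSO wells without ATP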
#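 test system = CHO parental line | reagent = ATP stimulus | measured by = intracellular calcium via Fluo-8 no-wash fluorescent dye | control set = ATP and no-ATP DMSO wells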
# OX1R antag-1 – antagonists of human orexin 1 receptor (OX1R). O43613. OX1R-expressing cells, FRET antagonist read-out. inhibition, % at 6.6 µM. 330,000 tested, 1.8% active. AID 485270; in the data active = inhibition mostly above about 38%, no sharp cut-off; inactive = mostly below about 40%;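 note: 0% = agonist challenge alone and 100% = reference antagonist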
# GPR7 antag – blocks human GPR7 receptor signaling; GPR7-expressing cells, fluorescence antagonist assay; inhibition, % at 4.4 µM; 290,000 tested, 1.1% active; AID 1861; in the data active = inhibition above about 16%, passing the limit was not always enough;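 note: cells stimulated with the agonist NPW; 0% = agonist with vehicle and 100% = vehicle without agonist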
# Target sequence (P48145 whole entry, looked up): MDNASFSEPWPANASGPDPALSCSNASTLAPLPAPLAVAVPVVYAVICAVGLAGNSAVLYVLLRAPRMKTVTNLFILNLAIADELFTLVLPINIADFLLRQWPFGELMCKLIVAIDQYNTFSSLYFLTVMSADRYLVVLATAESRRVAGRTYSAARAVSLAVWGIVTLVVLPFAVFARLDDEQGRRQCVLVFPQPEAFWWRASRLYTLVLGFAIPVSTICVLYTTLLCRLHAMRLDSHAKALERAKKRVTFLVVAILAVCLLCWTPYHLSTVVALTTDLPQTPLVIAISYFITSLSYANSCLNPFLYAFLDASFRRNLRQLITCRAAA
# TAAR1 antag – human TAAR1 antagonism; AID 624466; 360,000 tested, 1.5% active; inhibition, % at 3 µM; Q96RJ0; CHO RD-HGA16 TAAR1, Fluo-8 calcium fluorescence, antagonist;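 active = inhibition above a per-plate cutoff, the mean inhibition of test compounds on that plate plus 3 SD, cut at about 49% in these data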;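 note: 0% = DMSO plus EC80 beta-PEA response and 100% = DMSO alone without agonist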
# Target sequence (Q96RJ0 whole entry, looked up): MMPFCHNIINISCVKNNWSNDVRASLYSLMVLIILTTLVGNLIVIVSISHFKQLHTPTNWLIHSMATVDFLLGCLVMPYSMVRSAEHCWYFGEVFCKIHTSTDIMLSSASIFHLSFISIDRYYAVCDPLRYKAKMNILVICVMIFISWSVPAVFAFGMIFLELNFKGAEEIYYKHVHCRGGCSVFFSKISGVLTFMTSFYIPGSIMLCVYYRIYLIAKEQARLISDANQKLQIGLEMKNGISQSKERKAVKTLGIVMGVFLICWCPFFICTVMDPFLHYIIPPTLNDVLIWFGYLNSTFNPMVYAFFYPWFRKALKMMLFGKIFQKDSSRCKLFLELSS
#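 Test system: CHO RD-HGA16 cells bearing hTAAR1 | Reagent: β-PEA, EC80 | Compound dosing: 3 µM, single point | Schedule: Dye loading 75 min at 37 °C, then 30 min room temperature | Signal: Calcium fluorescence with Fluo-8 | Evaluation: Percent inhibition of PEA-evoked calcium signal, max/basal emission ratio | Control set: DMSO-only wells and EC80 β-PEA-stimulated wells | Repeats: Singlicate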
# OX1R antag-2 – antagonists of human orexin 1 receptor | O43613 | CHO/OX1R cells, Fluo-8 calcium fluorescence, orexin A | inhibition, % at 5 µM | 330,000 tested, 0.43% active | AID 434989;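 active = inhibition above its plate's threshold, mean inhibition of all tested compounds on the plate plus 3 SD, cut at about 37% in these data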;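 note: 0% = orexin A challenge wells and 100% = SB-334867-A antagonist wells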
# TAAR1 ag – human TAAR1 agonism; AID 624467; CHO RD-HGA16 TAAR1, Fluo-8 calcium fluorescence; vehicle wells 0%, saturating PEA agonist 100%; activation, % at 3 µM; Q96RJ0; 360,000 tested, 0.99% active;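 active = activation above the mean activation of all test compounds in the run plus 3 SD, cut at about 38% in these data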
#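 Signal – calcium-sensitive Fluo-8 signal, excitation 470-495, emission 515-575 nm · System – RD-HGA16 (CHO) cells co-expressing Gα16 and hTAAR1 · Incubation – 17-24 h seeding, 75 min 37 °C dye, 30 min RT · Compound dosing – 3 µM single concentration · Repeats – no replicates (n 1)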
# An asterisk follows results filed as active; · = no result given. Shown are actives, neighbours in structure and some others; about 4.5% of the full set was active somewhere.
SMILES,CHO parental Ca,OX1R antag-1,GPR7 antag,TAAR1 antag,OX1R antag-2,TAAR1 ag
CC(C)COc1ccc(-c2nn(-c3ccccc3)cc2C(=O)Nc2nccs2)cc1,39*,6,9,73*,26,11
O=C(O)c1ccc(C(S(=O)(=O)c2ccccc2)S(=O)(=O)c2ccccc2)cc1,·,·,·,5,·,1
COc1ccc(S(=O)(=O)/N=C2/C=CC(=O)C(C)=C2C)cc1,-17,3,1,·,-27,·
CCc1nc2c(OCC(=O)C(C)(C)C)cccn2c1N(C)C(=O)CC(C)C,·,·,·,13,·,0
N=c1n(Cc2ccc(Cl)cc2)c2ccccc2n1CC(O)COc1ccccc1 (configuration not stated),72*,7,47*,-4,75*,34
O=C(O)COc1ccccc1/C=N/Nc1ccc(S(=O)(=O)N2CCOCC2)cc1[N+](=O)[O-],-14,63*,-11,-21,-9,2
CCN1C[C@@H]2[C@@H]3C(=O)N(Cc4ccccc4)C(=O)[C@@H]3[C@](Cc3ccccc3)(C1=O)N2C(=O)c1ccc(Cl)cc1,·,·,·,0,·,2
CCCCN(C=O)c1c(CC)nc2c(OCc3ccc(Cl)cc3Cl)cccn12,·,·,·,31,·,5
Cc1sc2ncnc(N3CCC(C(=O)Nc4ccc(OC(F)F)c(Cl)c4)CC3)c2c1C,-8,30*,·,28,17,6
FC(F)(F)c1ccccc1-c1nc(-c2ccncc2)no1,-18,-1,-18,8,-16,8
Cc1ccc(NCc2cccc(B(O)O)c2)cc1,·,·,·,4,·,2
O=C1C(F)=CC(COC(c2ccccc2)(c2ccccc2)c2ccccc2)OC1n1cc(F)c(=O)[nH]c1=O (configuration not stated),·,·,·,54*,·,9
O=C(CN1CCOc2ccccc21)NC1CCN(Cc2ccccc2)CC1,-6,26,1,-7,-19,-1
Cc1cccc(C)c1C(O)c1ncc(-c2cccc(F)c2)[nH]1 (configuration not stated),·,·,·,7,·,0
O=[N+]([O-])c1ccc(-c2csc(N3CCc4ccccc4C3)n2)cc1,-6,3,-9,-2,-19,40*
CC1(CC(=O)N/N=C/c2cc([N+](=O)[O-])c(O)cc2O)OCCO1,-2,52*,1,7,-2,4
CCCCCCCC/C=C\CCCCCCCC(=O)O,-4,4,·,-5,-10,1
Cc1ccc2nsnc2c1NC(=O)c1ccc([N+](=O)[O-])cc1,-3,38,-9,-3,-12,1
CC(C)Sc1cc(N2CCOCC2)nc(-c2ccc(Cl)cc2)n1,-5,5,-11,-21,2,13
COc1cc(CNCCc2c[nH]c3ccccc23)cc(Cl)c1OCC(N)=O,-14,24,11,-14,-20,5
Cc1ccc(NC(=O)Cn2sc3nc(C)cc(C)c3c2=O)c(Cl)c1,46*,4,-16,-11,25,25
CCOC(=O)c1sc(NCCNc2nc(C)c(C(=O)OCC)s2)nc1C,-18,24,·,·,-23,·
Cc1ccc(C2c3c(-c4ccccc4O)n[nH]c3C(=O)N2Cc2ccncc2)cc1 (configuration not stated),-14,19,20*,3,-36,10
O=C(/C=C/c1ccco1)Nc1ccc2nn(-c3ccccc3)nc2c1,6,77*,3,-2,18,0
CCC(CC)c1nnc(NC(=O)C2CSC3(C)CCC(=O)N23)s1 (configuration not stated),-17,14,·,-12,-21,5
SMILES,CHO parental Ca,OX1R antag-1,GPR7 antag,TAAR1 antag,OX1R antag-2,TAAR1 ag
O=C(COC(=O)c1ccc(Br)o1)Nc1ccc(Br)cc1,3,-3,·,9,-2,40*
N#C/C(=C/c1ccc(O)c(O)c1)C(=O)NCc1ccc(Cl)cc1,-3,20,0,6,11,48*
COc1ccc(Cl)cc1N1C(=O)C2CCCN2C1c1ccc(F)c(F)c1 (configuration not stated),-27,10,16*,-24,-16,-2
CC1=C(c2ccccc2)C(=O)C(C)(C)CC1=O,·,·,·,-13,·,6
CN(C(=O)c1cccc(NC(=O)Cc2ccc(NC(=O)C3CCCN(S(=O)(=O)c4cccc([N+](=O)[O-])c4)C3)cc2)c1)C1CCCCC1 (configuration not stated),·,·,·,-12,·,0
COc1ccc(COCC(O)CN2CCC(CN3C(=O)c4cccc5cccc(c45)C3=O)CC2)cc1OC (configuration not stated),-27,49*,-2,-13,-18,4
CCOc1cccc(-c2c(C(=O)N/N=C/c3ccc(C)o3)nnn2-c2nonc2N)c1,5,11,2,24,4,62*
COc1cccc(-c2nc(CS(=O)(=O)CC(=O)Nc3cccc(C(C)=O)c3)c(C)o2)c1,-32,48*,-7,8,0,4
Cc1cc(/C=N/n2cnnc2)c(C)n1-c1ccc(OCc2ccc(Cl)cc2Cl)cc1,45*,50,-2,·,53*,·
COc1ccc(C(C)(O)c2nc(-c3ccc(S(C)(=O)=O)cc3)cs2)cc1 (configuration not stated),·,·,·,-1,·,1
O=C(CSc1nnc2ccc(-c3ccncc3)nn12)c1cccs1,-15,44*,-8,-3,-6,0
COc1ccc(C(=O)Nc2c3c(nn2-c2ccc(Cl)cc2)CS(=O)(=O)C3)cc1,-9,12,4,-12,-10,2
CCNC(=O)C1(C)CCN(C(=O)c2ccc3c(c2)OCO3)C1 (configuration not stated),·,·,·,-19,·,1
COc1ccc(OC)c(CN2C(=O)CN(S(C)(=O)=O)CC2(C)C(=O)NC(C)C)c1 (configuration not stated),·,·,·,-7,·,2
N#Cc1c(NC(=O)CCn2cnc3ccccc3c2=O)oc(-c2ccccc2)c1-c1ccccc1,-22,25,18*,-3,-34,4
Cc1c(C(=O)Nc2ccc3c(c2)OCO3)oc2ccccc12,-22,73*,-9,-5,-1,-5
Cc1ccc(-n2[nH]c(C)c(/C=N/NC(=O)c3ccc(O)cc3O)c2=O)cc1,-4,38*,-3,·,-5,·
N/C(=N\OC(=O)c1cccc2ccccc12)c1cccnc1,-25,53*,10,-1,-26,1
CC1(C(=O)NNC(=O)c2cccc([N+](=O)[O-])c2)CC1(Br)Br (configuration not stated),-23,42*,-22,-44,-17,-1
c1ccc(CSc2nnc3ccc(-c4ccncc4)nn23)cc1,-4,9,-9,-10,10,6
O=C(NCc1cc(Cl)cc(Cl)c1)c1ccc2nc(COCCO)[nH]c2c1,·,·,·,-13,·,0
COc1ccc2oc(=O)c(C(=O)NCC3CCCO3)cc2c1 (configuration not stated),-10,61*,4,13,-10,2
Nc1cc2c(cc1Cl)-c1ccc(Cl)cc1C2=O,·,·,·,2,·,1
CCOc1cc(/C=C\c2nc(O)c([N+](=O)[O-])c(=O)[nH]2)ccc1OC(C)C,-2,15,10,0,-9,1
